Calls of active or inactive are those of the source.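 How the source made its calls: active means mean EC50 of 20 µM or lower; inactive means the rest.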
Target: CHO-CHOP luciferase reporter, UPR apoptotic arm activation
Assay: CHOP luciferase reporter activation in CHO cells – cell-based, CHO-CHOP line, luminescence, set 2, SAR follow-up (AID 588594)
Summary of the method: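 Assay system: CHO-CHOP cells with stable CHOP-driven luciferase reporter (PERK-eIF2a-CHOP arm); quantity: 500 cells/well; compound dosing: dose-response series, DMSO ≤1%; times: seeding 16-18 h before compounds, 6 h exposure at 37 °C; technique: Steady-Glo luminescence; controls: high tunicamycin 10 µg/mL, low DMSO alone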

| EC50 | Compound |
| --- | --- |
| 0.732 µM | O=C(Nc1ccc(S(=O)(=O)N2CCC3(CCCCC3)CC2)cc1)c1ccc([N+](=O)[O-])o1 |
| 0.774 µM | O=C(Nc1ccc(S(=O)(=O)N2CCC(F)CC2)cc1)c1ccc([N+](=O)[O-])o1 |
| 5.99 µM | O=C(Nc1nc2ccc(Cl)cc2s1)c1ccccn1 |
| 8.28 µM | O=C(Nc1nc2cc(F)c(F)cc2s1)c1ccccn1 |
| 0.739 µM | O=C(Nc1ccc(S(=O)(=O)N2CCC(Cl)CC2)cc1)c1ccc([N+](=O)[O-])o1 |
| > 80 µM (inactive) | CC1(C)CCN(S(=O)(=O)c2ccc(NC(=O)c3cccc([N+](=O)[O-])c3)cc2)CC1 |
| > 77.5 µM (inactive) | Cn1c([N+](=O)[O-])cnc1C(=O)Nc1ccc(S(=O)(=O)N2CCC(C)(C)CC2)cc1 |

The remaining lines, values behind:

| Compound | EC50 |
| --- | --- |
| O=C(Nc1nc2ccc(C(F)(F)F)cc2s1)c1ccccn1 | 4.68 µM |
| O=C(Nc1nc2c(F)c(F)ccc2s1)c1ccccn1 | 9.88 µM |
| O=C(Nc1ccc(S(=O)(=O)C2CCOCC2)cc1)c1ccc([N+](=O)[O-])o1 | 1.19 µM |
| O=C(Nc1nc2cc(F)ccc2s1)c1ccccn1 | 7.13 µM |
| O=C(Nc1nc2ccc(F)c(F)c2s1)c1ccccn1 | 5.59 µM |
| CC(C)(C)C1CCN(S(=O)(=O)c2ccc(NC(=O)c3ccc([N+](=O)[O-])o3)cc2)CC1 | 0.676 µM |
| CC1(C)CCN(S(=O)(=O)c2ccc(NC(=O)c3ccc(C(F)(F)F)o3)cc2)CC1 | > 80 µM (inactive) |
| O=C(Nc1nc2cc(F)cc(F)c2s1)c1ccccn1 | 6.87 µM |
| O=C(Nc1nc2cccc(F)c2s1)c1ccccn1 | 7 µM |
| O=C(Nc1nc2c(F)ccc(F)c2s1)c1ccccn1 | 6.65 µM |
| CC1CN(S(=O)(=O)c2ccc(NC(=O)c3ccc([N+](=O)[O-])o3)cc2)CC(C)O1 (stereo not drawn) | 1.36 µM |

From PubChem BioAssay AID588594 (Sanford-Burnham Center for Chemical Genomics, 2011)
